Test results: ChEMBL document CHEMBL3769393, “Chiral pool synthesis and biological evaluation of C-furanosidic and acyclic LpxC inhibitors” (Eur J Med Chem, 2016)
pIC50, pKi: −log10 of the molar value.

How the values were obtained:
[1] = Inhibition of Escherichia coli BL21(DE3) LpxC C63A mutant using UDP-3-O-(R-3-hydroxymyristoyl)-N-acetylglucosamine as substrate incubated for 30 mins by Cheng-Prusoff equation analysis
Escherichia coli [2] = experiment: Antibacterial activity against envA mutant Escherichia coli D22 cells assessed as diameter of zone of growth inhibition after overnight incubation at 37 degC by agar disc diffusion clearance assay; format: functional
In short: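 E. coli D22 (defective strain) grown overnight in LB broth at 37 °C, 200 rpm; 150 µL of overnight suspension spread on LB agar. 6 mm filter paper discs loaded with 15 µL compound (10 mM in DMSO); DMSO disc as negative control, CHIR-090 as positive control. Plates incubated overnight at 37 °C; growth-inhibition zone diameter measured.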

[3] = Inhibition of Escherichia coli BL21(DE3) LpxC C63A mutant using UDP-3-O-(R-3-hydroxymyristoyl)-N-acetylglucosamine as substrate incubated for 30 mins by o-phthaldialdehyde-2-mercaptoethanol based fluorescence assay
Escherichia coli [4] = experiment: Antibacterial activity against Escherichia coli BL21(DE3) cells assessed as diameter of zone of growth inhibition after overnight incubation at 37 degC by agar disc diffusion clearance assay; format: functional
In short: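 Overnight LB broth cultures (37 °C, 200 rpm); 150 µL spread on LB agar. 6 mm filter discs loaded with 15 µL of 10 mM compound in DMSO. DMSO disc as negative control, CHIR-090 as positive control. Plates kept overnight at 37 °C, then diameter of the growth-inhibition zone measured.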

In the case of `O=C(NO)[C@H]1O[C@@H](c2ccc(C#Cc3ccc(CN4CCOCC4)cc3)cc2)[C@@H](O)[C@H]1O`, the pKi [1] was under 4.56, the “diameter of the inhibition zone (DIZ)” value (Escherichia coli [2]) was 13.2 mm and the pIC50 [3] was under 3.70. The “diameter of the inhibition zone (DIZ)” value (Escherichia coli [4]) was under 6 mm.

With `O=C(NO)[C@H](CO)O[C@H](CO)c1ccc(C#Cc2ccc(CN3CCOCC3)cc2)cc1` the pKi [1] was 6.46, the “diameter of the inhibition zone (DIZ)” value (Escherichia coli [2]) was 20.4 mm and the pIC50 [3] was 5.59. For the same compound, the “diameter of the inhibition zone (DIZ)” value (Escherichia coli [4]) was 9.6 mm.

In the case of `O=C(NO)[C@H](CO)O[C@@H](CO)c1ccc(C#CC#Cc2ccccc2)cc1`, the pKi [1] was 6.22, the “diameter of the inhibition zone (DIZ)” value (Escherichia coli [2]) was 18 mm and the pIC50 [3] was 5.36. For the same compound, the “diameter of the inhibition zone (DIZ)” value (Escherichia coli [4]) was 9 mm.

For `O=C(NO)[C@@H](CO)O[C@@H](CO)c1ccc(C#Cc2ccc(CN3CCOCC3)cc2)cc1`, the pKi [1] was 4.60, the “diameter of the inhibition zone (DIZ)” value (Escherichia coli [2]) was 20.3 mm and the pIC50 [3] was 3.74. For the same compound, the “diameter of the inhibition zone (DIZ)” value (Escherichia coli [4]) was under 6 mm.

In the case of `O=C(NO)c1ccc(-c2ccc(C#Cc3ccccc3)cc2)o1`, the “diameter of the inhibition zone (DIZ)” value (Escherichia coli [2]) was 8 mm and the “diameter of the inhibition zone (DIZ)” value (Escherichia coli [4]) was under 6 mm.

For `O=C(NO)[C@H](CO)O[C@H](CO)c1ccc(C#CC#Cc2ccccc2)cc1`, the pKi [1] was 6.64, the “diameter of the inhibition zone (DIZ)” value (Escherichia coli [2]) was 21.3 mm and the pIC50 [3] was 5.77. For the same compound, the “diameter of the inhibition zone (DIZ)” value (Escherichia coli [4]) was 13.7 mm.

For `O=C(NO)[C@H]1O[C@H](c2ccc(C#Cc3ccccc3)cc2)[C@@H](O)[C@H]1O`, the pKi [1] was 5.23, the “diameter of the inhibition zone (DIZ)” value (Escherichia coli [2]) was 13.6 mm and the pIC50 [3] was 4.37. The “diameter of the inhibition zone (DIZ)” value (Escherichia coli [4]) was 6.8 mm.

For `O=C(NO)[C@@H]1O[C@@H](c2ccc(C#Cc3ccc(CN4CCOCC4)cc3)cc2)[C@@H](O)[C@H]1O`, the pKi [1] was 5.85, the “diameter of the inhibition zone (DIZ)” value (Escherichia coli [2]) was 22.1 mm and the pIC50 [3] was 5.00. For the same compound, the “diameter of the inhibition zone (DIZ)” value (Escherichia coli [4]) was under 6 mm.

In the case of `O=C(NO)[C@H](CO)O[C@@H](CO)c1ccc(C#Cc2ccc(CN3CCOCC3)cc2)cc1`, the pKi [1] was 5.54, the “diameter of the inhibition zone (DIZ)” value (Escherichia coli [2]) was 27.9 mm and the pIC50 [3] was 4.68. For the same compound, the “diameter of the inhibition zone (DIZ)” value (Escherichia coli [4]) was 14.3 mm.

In the case of `O=C(NO)[C@H](CO)O[C@@H](CO)c1ccc(C#Cc2ccccc2)cc1`, the pKi [1] was 4.68, the “diameter of the inhibition zone (DIZ)” value (Escherichia coli [2]) was 21.3 mm and the pIC50 [3] was 3.82. The “diameter of the inhibition zone (DIZ)” value (Escherichia coli [4]) was 6.8 mm.

For `O=C(NO)[C@@H]1C[C@H](O)[C@H](c2ccc(C#Cc3ccc(CN4CCOCC4)cc3)cc2)O1`, the pKi [1] was 4.92, the “diameter of the inhibition zone (DIZ)” value (Escherichia coli [2]) was 15.3 mm and the pIC50 [3] was 4.06. For the same compound, the “diameter of the inhibition zone (DIZ)” value (Escherichia coli [4]) was under 6 mm.

In the case of `O=C(NO)[C@@H]1O[C@H](c2ccc(C#Cc3ccc(CN4CCOCC4)cc3)cc2)[C@@H](O)[C@H]1O`, the pKi [1] was 5.24, the pIC50 [3] was 4.38 and the “diameter of the inhibition zone (DIZ)” value (Escherichia coli [4]) was under 6 mm.

For `O=C(NO)[C@@H](CO)O[C@@H](CO)c1ccc(C#CC#Cc2ccccc2)cc1`, the pKi [1] was 5.57, the “diameter of the inhibition zone (DIZ)” value (Escherichia coli [2]) was 10.5 mm and the pIC50 [3] was 4.70. The “diameter of the inhibition zone (DIZ)” value (Escherichia coli [4]) was 7.1 mm.

In the case of `O=C(NO)[C@@H]1O[C@H](c2ccc(C#Cc3ccccc3)cc2)[C@@H](O)[C@H]1O`, the pKi [1] was under 4.56, the “diameter of the inhibition zone (DIZ)” value (Escherichia coli [2]) was 16.3 mm and the pIC50 [3] was under 3.70. The “diameter of the inhibition zone (DIZ)” value (Escherichia coli [4]) was under 6 mm.

In the case of `O=C(NO)[C@@H](CO)O[C@@H](CO)c1ccc(C#Cc2ccccc2)cc1`, the pKi [1] was under 4.56, the “diameter of the inhibition zone (DIZ)” value (Escherichia coli [2]) was 9.3 mm and the pIC50 [3] was under 3.70. For the same compound, the “diameter of the inhibition zone (DIZ)” value (Escherichia coli [4]) was under 6 mm.

For `O=C(NO)[C@@H]1O[C@H](c2ccc(C#CC#Cc3ccccc3)cc2)[C@@H](O)[C@H]1O`, the pKi [1] was 6.16, the “diameter of the inhibition zone (DIZ)” value (Escherichia coli [2]) was 14.5 mm and the pIC50 [3] was 5.30. The “diameter of the inhibition zone (DIZ)” value (Escherichia coli [4]) was 10.7 mm.

For `CO[C@H]1[C@@H](O)[C@@H](C(=O)NO)O[C@H]1c1ccc(C#Cc2ccc(CN3CCOCC3)cc2)cc1`, the pKi [1] was under 4.56, the “diameter of the inhibition zone (DIZ)” value (Escherichia coli [2]) was 20.5 mm and the pIC50 [3] was under 3.70. For the same compound, the “diameter of the inhibition zone (DIZ)” value (Escherichia coli [4]) was under 6 mm.

For `CO[C@@H]1[C@H](O)[C@H](c2ccc(C#Cc3ccc(CN4CCOCC4)cc3)cc2)O[C@@H]1C(=O)NO`, the pKi [1] was under 4.56, the “diameter of the inhibition zone (DIZ)” value (Escherichia coli [2]) was 11.7 mm and the pIC50 [3] was under 3.70. The “diameter of the inhibition zone (DIZ)” value (Escherichia coli [4]) was under 6 mm.

With `O=C(NO)[C@@H]1O[C@@H](c2ccc(C#CC#Cc3ccccc3)cc2)[C@@H](O)[C@H]1O` the pKi [1] was 5.68, the “diameter of the inhibition zone (DIZ)” value (Escherichia coli [2]) was 15.7 mm and the pIC50 [3] was 4.82. The “diameter of the inhibition zone (DIZ)” value (Escherichia coli [4]) was under 6 mm.

With `O=C(NO)[C@H](CO)O[C@H](CO)c1ccc(C#Cc2ccccc2)cc1` the pKi [1] was under 4.56, the “diameter of the inhibition zone (DIZ)” value (Escherichia coli [2]) was 16.2 mm and the pIC50 [3] was under 3.70. For the same compound, the “diameter of the inhibition zone (DIZ)” value (Escherichia coli [4]) was under 6 mm.

In the case of `O=C(NO)[C@@H]1O[C@@H](c2ccc(C#Cc3ccccc3)cc2)[C@@H](O)[C@H]1O`, the pKi [1] was 5.48, the “diameter of the inhibition zone (DIZ)” value (Escherichia coli [2]) was 18 mm and the pIC50 [3] was 4.62. For the same compound, the “diameter of the inhibition zone (DIZ)” value (Escherichia coli [4]) was under 6 mm.

For `O=C(NO)[C@@H](CO)O[C@H](CO)c1ccc(C#Cc2ccc(CN3CCOCC3)cc2)cc1`, the pKi [1] was 5.96, the “diameter of the inhibition zone (DIZ)” value (Escherichia coli [2]) was 26.1 mm and the pIC50 [3] was 5.10. The “diameter of the inhibition zone (DIZ)” value (Escherichia coli [4]) was 16 mm.

In the case of `O=C(NO)[C@H]1O[C@@H](c2ccc(C#Cc3ccccc3)cc2)[C@@H](O)[C@H]1O`, the pKi [1] was under 4.56, the “diameter of the inhibition zone (DIZ)” value (Escherichia coli [2]) was 6.5 mm and the pIC50 [3] was under 3.70. For the same compound, the “diameter of the inhibition zone (DIZ)” value (Escherichia coli [4]) was under 6 mm.

With `CC1(C)O[C@@H]2[C@H](O1)[C@H](c1ccc(C#Cc3ccc(CN4CCOCC4)cc3)cc1)O[C@@H]2C(=O)NO` the pKi [1] was under 4.56, the “diameter of the inhibition zone (DIZ)” value (Escherichia coli [2]) was 14.7 mm and the pIC50 [3] was under 3.70. For the same compound, the “diameter of the inhibition zone (DIZ)” value (Escherichia coli [4]) was under 6 mm.

With `O=C(NO)[C@H]1O[C@@H](c2ccc(C#CC#Cc3ccccc3)cc2)[C@@H](O)[C@H]1O` the pKi [1] was 5.36, the “diameter of the inhibition zone (DIZ)” value (Escherichia coli [2]) was 9 mm and the pIC50 [3] was 4.49. The “diameter of the inhibition zone (DIZ)” value (Escherichia coli [4]) was under 6 mm.

With `O=C(NO)[C@H]1O[C@H](c2ccc(C#Cc3ccc(CN4CCOCC4)cc3)cc2)[C@@H](O)[C@H]1O` the pKi [1] was 5.33, the “diameter of the inhibition zone (DIZ)” value (Escherichia coli [2]) was 20.2 mm and the pIC50 [3] was 4.47. The “diameter of the inhibition zone (DIZ)” value (Escherichia coli [4]) was 9.8 mm.
